# PP5 primary: PP5 phosphatase inhibitors, primary screen, biochemical, fluorescence | Serine/threonine-protein phosphatase 5 (Homo sapiens), P53041 | purified PP5c, OMFP substrate fluorescence | inhibition, % at 6.7 µM | 320,000 compounds, 0.18% hits;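 active = inhibition above the campaign's mean inhibition across all tested compounds plus 3 SD, cut at about 9.5% in these data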
# JMJD2C inh: inhibitors of GASC-1 histone demethylase, primary screen, biochemical, fluorescence, DELFIA europium; inhibition, % at 2.35 µM; 330,000 compounds, 0.069% hits; GST-JMJD2C(1-420) H3K9me3 demethylation; Lysine-specific demethylase 4C (Homo sapiens), Q9H3R0;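 active = more than half of a compound's replicate wells show inhibition beyond 50%, single wells judged on their own value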;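 note: signal counts dimethyl H3K9 product captured on neutravidin plate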
# m5-HT2A agonist: mouse Htr2a agonists via beta-arrestin recruitment, primary screen, cell-based, luminescence; 5-hydroxytryptamine receptor 2A (Mus musculus), P35363; 360,000 compounds, 0.66% hits; CHO-K1 mHTR2A beta-arrestin complementation; percent of 30 µM serotonin response; activation, % at 7.6 µM;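 active = activation above a run cutoff, the mean activation of all tested compounds plus 3 SD, cut at about 14% in these data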
# Target sequence (P35363 whole entry, looked up): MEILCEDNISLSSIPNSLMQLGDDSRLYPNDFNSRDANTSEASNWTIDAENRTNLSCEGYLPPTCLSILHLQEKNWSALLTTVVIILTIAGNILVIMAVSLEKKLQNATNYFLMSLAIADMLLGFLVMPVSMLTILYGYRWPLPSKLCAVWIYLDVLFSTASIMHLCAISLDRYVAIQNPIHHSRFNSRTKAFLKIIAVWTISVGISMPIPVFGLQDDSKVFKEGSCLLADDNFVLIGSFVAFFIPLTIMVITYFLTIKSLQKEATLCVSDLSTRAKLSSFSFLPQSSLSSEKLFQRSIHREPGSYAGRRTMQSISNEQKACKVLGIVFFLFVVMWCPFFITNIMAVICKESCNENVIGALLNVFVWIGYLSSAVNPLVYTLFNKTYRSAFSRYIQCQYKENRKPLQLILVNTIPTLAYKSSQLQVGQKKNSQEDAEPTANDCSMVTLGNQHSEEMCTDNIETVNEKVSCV
# T cell HTS: modulators of CD8 T cell-vesicle binding, primary screen, mouse 2C CD8+ T cells, flow cytometry; 2C CD8+ T cell-vesicle binding; hits give low values; response (vesicle binding), % at 7 µM; 330,000 compounds, 0.068% hits; AID 2052, 2009;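 active = response, share of CD8 T cells binding vesicles, and their 90th percentile fluorescence all below set limits, cut at about 80% in these data, passing the limit was not always enough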;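 note: values below 100% mean blocked vesicle binding to the CD8+ T cells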
#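 Material: murine 2C transgenic CD8+ T lymphocytes / Also added: QL9-peptide-loaded Drosophila micro-vesicles bearing Ld, ICAM-1 and B7-1 / Schedule: binding step 1.5 h, 37 °C, antibody labelling 20 min, ice / Signal: flow cytometry, PE anti-B7-1 (FL2) versus Alexa647 anti-CD8 (FL8), PFA-fixed / Evaluation: percent CD8+ FL2 mean versus row control / Benchmarks: naked versus QL9-loaded vesicles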
# PP1 counter: PP1-alpha phosphatase inhibitors, primary screen, counter-screen for PP5 inhibitor project, biochemical, fluorescence, OMFP substrate, single point; purified PP1alpha; inhibition, % at 6.7 µM; 320,000 compounds, 0.9% hits;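 active = inhibition above the mean inhibition of all tested compounds plus 3 SD, computed separately for each screening campaign, cut at about 15% in these data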
# OPRM1 ag: OPRM1 agonists via beta-arrestin recruitment, confirmation, counter-screen for mouse HTR2A agonist project, cell-based, luminescence, single concentration | shares compounds with m5-HT2A agonist | activation, % at 9.3 µM | U2OS OPRM1 beta-arrestin PathHunter; DMSO 0%, DAMGO 9.3 µM 100% | 2,300 compounds, 5.3% hits;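 active = mean activation above the mean of DMSO-only wells plus 3 SD, cut at about 0.5% in these data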
# HTR2A ag conf: mouse HTR2A agonists, beta-arrestin recruitment, confirmation, cell-based, luminescence, CHO-K1 PathHunter, triplicate; shares compounds with m5-HT2A agonist; DMSO 0%, 30 µM serotonin 100%; activation, % at 7.6 µM; 2,300 compounds, 19% hits;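 active = mean activation across triplicates above the hit threshold derived in the original primary screen, cut at about 15% in these data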
# A number is an active result; – = inactive; · = no result shown. An excerpt weighted towards active compounds, which were near 1.7% of everything screened.
SMILES,PP5 primary,JMJD2C inh,m5-HT2A agonist,T cell HTS,PP1 counter,OPRM1 ag,HTR2A ag conf
O=C1Nc2ccccc2/C1=C/c1ccc([N+](=O)[O-])cc1,–,–,27.9,–,–,1.0,–
COc1ccccc1/C=N/NS(=O)(=O)c1ccccc1,–,–,–,–,–,·,·
CCN(CC(=O)NCc1ccc(F)cc1)C(=O)c1cccnc1SC,–,–,15.4,–,–,–,–
O=C(CN1CCN(c2ccccc2O)CC1)Nc1cc(S(=O)(=O)N2CCCC2)ccc1Cl,–,–,–,–,–,·,·
O=C(c1cccs1)N1CCN(Cc2ccncc2)CC1,–,–,–,–,–,·,·
CCOC(=O)CSc1nnc(CNc2ccc(Cl)cc2)n1-c1ccccc1,–,–,–,–,–,·,·
O=C(c1cccc(S(=O)(=O)NCc2ccccc2)c1)N1CCN(c2ccccc2Cl)CC1,·,·,–,·,·,·,·
OC(COc1ccc2cc(Br)ccc2c1)CN1CCN(c2ccccn2)CC1 (configuration not stated),–,–,24.2,–,–,–,107.8
O=C(C1CC(=O)N(c2ccc3c(c2)OCCO3)C1)N1CCN(S(=O)(=O)c2ccccc2F)CC1 (configuration not stated),·,·,18,·,·,–,–
CN(CCOc1ccc(Cl)cc1)C(=O)c1cc(S(=O)(=O)N2CCOCC2)ccc1N1CCCC1,–,–,19,–,–,–,–
COc1cc2c(cc1OC)C(c1ccc(C)cc1)NC(=O)C2 (configuration not stated),·,–,–,–,·,·,·
COc1ccc(C(=O)NC2CCN(CC(=O)N3CCCCC3)CC2)cc1,–,–,–,–,–,·,·
COc1ccc(S(=O)(=O)Cc2ccc(C(=O)N3CCOCC3)o2)cc1,–,–,17,–,–,–,–
Cc1nc2ccc(C(=O)Nc3ccccc3Cl)cc2s1,·,–,–,–,·,·,·
O=C(CCC(=O)N1CCN(c2ccccc2F)CC1)c1ccc(Cl)s1,·,–,19,–,·,–,–
Cc1csc2c(N3CCN(C(=S)Nc4ccc(F)cc4F)CC3)ncnc12,–,–,33.6,–,–,–,–
CCN1CCN(C(=S)Nc2cccc([N+](=O)[O-])c2)CC1,–,–,26,–,–,–,–
Cc1ccc(CN2CCN(C(=O)c3ccco3)CC2)cc1,–,–,43,–,–,–,121
COc1ccc(/C=C/C(=O)Nc2nonc2NC(C)=O)cc1,–,–,25.1,–,–,–,–
CC(C)C[C@H]1CN(CCCC[C@@H]2CNC(=O)C(=O)N2CCc2ccccc2)C(=O)C(=O)N1CCc1ccc(O)cc1,·,·,–,·,·,·,·
COC(=O)c1cc(C(=O)Nc2cc(C)on2)cc([N+](=O)[O-])c1,–,–,–,–,–,·,·
CN1CCN(Cc2coc3c(Cl)cc(Cl)cc3c2=O)CC1,–,–,–,–,–,·,·
COc1ccccc1CC(=O)Nc1ccc(S(=O)(=O)N2CCOCC2)cc1,–,–,–,–,–,·,·
c1ccc(CN2CCN(C(c3ccccc3)c3ccccc3)CC2)cc1,–,–,–,–,–,·,·
COc1ccc(S(=O)(=O)NCC(c2ccc3c(c2)OCO3)N2CCN(c3ccccc3)CC2)cc1 (configuration not stated),–,–,18,–,–,–,66
SMILES,PP5 primary,JMJD2C inh,m5-HT2A agonist,T cell HTS,PP1 counter,OPRM1 ag,HTR2A ag conf
Cc1ccc(S(=O)(=O)Nc2c(C)n(C)n(-c3ccccc3)c2=O)cc1C(=O)OCC(=O)N1CCCC(C)C1 (configuration not stated),–,–,16.0,–,–,–,–
CCOC(=O)C1CCN(Cc2cnc(Oc3ccc(C(C)(C)C)cc3)s2)CC1,–,–,18.7,–,–,–,38.6
COc1ccc(C(=O)Nc2ccc3nc(N4CCOCC4)sc3c2)cc1OC,–,–,–,–,–,·,·
Cc1nc(NC(=O)c2cc3c(s2)CCCCC3)sc1C(=O)N(C)C,–,–,–,–,–,·,·
Cc1nn(C)c(C)c1NC(=O)CSc1nc(-c2ccccc2F)nc2c1cnn2-c1ccccc1,·,·,–,·,·,·,·
Cc1cccc(N2CCN(C(=O)c3cccc(N4CCCC4=O)c3)C(C)C2)c1 (configuration not stated),–,–,–,–,–,·,·
O=C(Nc1cccnc1)c1cc(-c2ccco2)on1,–,–,20.3,·,–,–,–
Cc1onc(-c2c(Cl)cccc2Cl)c1C(=O)N1CCSCC1,–,–,–,–,–,·,·
Oc1ccc(CCNc2c3ccccc3nc3ccccc23)cc1O,–,–,42.0,–,–,–,57.9
CC/C(=C\c1ccc(N(C)C)cc1)c1ccncc1,·,·,–,·,·,·,·
Cc1ccc(NC(=O)CSc2nc(N)cc(=O)[nH]2)cc1S(=O)(=O)N1CCCCCC1,·,–,15.7,–,·,–,–
CC(=O)Nc1ccc(OCC(O)Cn2ccnc2)cc1 (configuration not stated),–,–,–,–,–,·,·
Cc1cc(=O)oc(C)c1C(=O)NC1CCCCCCC1,–,–,–,–,–,·,·
Cc1ccccc1OCC(=O)NCC(c1cccs1)N1CCOCC1 (configuration not stated),–,–,18,–,–,–,–
CCOC(=O)C(C(=O)Nc1cccc(C)n1)C1CCCCC1 (configuration not stated),–,–,14,–,–,–,–
O=c1c(CN2CCN(c3cccc(Cl)c3)CC2)coc2c(Cl)cc(Cl)cc12,–,–,16.4,–,–,–,–
O=C(c1ccco1)N1CCN(CCCCN2C(=O)c3ccccc3C2=O)CC1,–,–,17.1,–,–,–,54.4
CCOC(=O)CCC(=O)Nc1ccc(S(=O)(=O)Nc2cc(OC)nc(OC)n2)cc1,–,–,21.6,–,–,–,–
CCOC(=O)c1cc2c(=O)n3ccccc3nc2n(Cc2ccco2)c1=NC(=O)c1ccc(OC)cc1OC,–,–,–,–,–,·,·
Cc1occc1C(=O)Nc1nnc(C(F)(F)F)s1,–,–,–,–,–,·,·
Cn1c(O)c(N=Nc2nc(-c3ccccc3)cs2)c2ccccc21,–,–,–,–,–,·,·
Cc1ccc(C(=O)OCC(=O)NC2CCCC2)cc1,–,–,–,–,–,·,·
COc1ccc(C(=O)Nc2ccc3c(c2)C(=O)NC3=O)cc1,–,–,–,–,–,·,·
